Tests used:
[1] = molecular target: T1, Peroxisome proliferator-activated receptor delta (Homo sapiens, UniProt Q03181); test: Agonist activity at GAL4-tagged human PPARdelta ligand binding domain chimeric receptor expressed in HEK293 cells after 24 hrs by luciferase reporter gene assay; type: cell-based
T1 sequence (Q03181 whole entry): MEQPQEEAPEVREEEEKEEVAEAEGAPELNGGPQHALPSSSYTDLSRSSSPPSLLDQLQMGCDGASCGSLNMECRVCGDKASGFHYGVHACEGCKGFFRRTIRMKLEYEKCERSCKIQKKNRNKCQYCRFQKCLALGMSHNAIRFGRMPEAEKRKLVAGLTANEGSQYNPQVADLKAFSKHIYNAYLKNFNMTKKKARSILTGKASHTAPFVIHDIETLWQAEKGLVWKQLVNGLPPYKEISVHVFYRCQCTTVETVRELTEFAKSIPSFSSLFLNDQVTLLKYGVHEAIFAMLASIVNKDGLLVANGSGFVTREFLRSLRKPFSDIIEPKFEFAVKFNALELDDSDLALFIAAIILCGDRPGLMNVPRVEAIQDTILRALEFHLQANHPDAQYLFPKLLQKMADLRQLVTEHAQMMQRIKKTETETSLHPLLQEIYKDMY

Acetyl-CoA carboxylase 2 [2] = molecular target: T2, Acetyl-CoA carboxylase 2 (Homo sapiens, UniProt O00763); test: Inhibition of full length recombinant C-terminal His-tagged human ACC2 expressed in baculovirus infected sf9 cells at 30 uM using acetyl-CoA as substrate after 90 mins by ATP consumption assay relative to N-(4-(4-(4-isopropoxyphenoxy)phenyl)but-3-yn-2-yl)acetamide
How it was run: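 ATP-consumption assay with His-tagged human ACC2 (50 ng/well), 0.5 mM acetyl-CoA, 0.5 μM ATP and bicarbonate/citrate/Mg2+ in HEPES pH 7.5, run 90 min at 37 °C. Residual ATP was measured. Inhibition at 30 μM is expressed as a percentage of the maximum inhibition reached by the reference ACC inhibitor (set to 100%).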
Target sequence in this assay (O00763 whole entry, looked up): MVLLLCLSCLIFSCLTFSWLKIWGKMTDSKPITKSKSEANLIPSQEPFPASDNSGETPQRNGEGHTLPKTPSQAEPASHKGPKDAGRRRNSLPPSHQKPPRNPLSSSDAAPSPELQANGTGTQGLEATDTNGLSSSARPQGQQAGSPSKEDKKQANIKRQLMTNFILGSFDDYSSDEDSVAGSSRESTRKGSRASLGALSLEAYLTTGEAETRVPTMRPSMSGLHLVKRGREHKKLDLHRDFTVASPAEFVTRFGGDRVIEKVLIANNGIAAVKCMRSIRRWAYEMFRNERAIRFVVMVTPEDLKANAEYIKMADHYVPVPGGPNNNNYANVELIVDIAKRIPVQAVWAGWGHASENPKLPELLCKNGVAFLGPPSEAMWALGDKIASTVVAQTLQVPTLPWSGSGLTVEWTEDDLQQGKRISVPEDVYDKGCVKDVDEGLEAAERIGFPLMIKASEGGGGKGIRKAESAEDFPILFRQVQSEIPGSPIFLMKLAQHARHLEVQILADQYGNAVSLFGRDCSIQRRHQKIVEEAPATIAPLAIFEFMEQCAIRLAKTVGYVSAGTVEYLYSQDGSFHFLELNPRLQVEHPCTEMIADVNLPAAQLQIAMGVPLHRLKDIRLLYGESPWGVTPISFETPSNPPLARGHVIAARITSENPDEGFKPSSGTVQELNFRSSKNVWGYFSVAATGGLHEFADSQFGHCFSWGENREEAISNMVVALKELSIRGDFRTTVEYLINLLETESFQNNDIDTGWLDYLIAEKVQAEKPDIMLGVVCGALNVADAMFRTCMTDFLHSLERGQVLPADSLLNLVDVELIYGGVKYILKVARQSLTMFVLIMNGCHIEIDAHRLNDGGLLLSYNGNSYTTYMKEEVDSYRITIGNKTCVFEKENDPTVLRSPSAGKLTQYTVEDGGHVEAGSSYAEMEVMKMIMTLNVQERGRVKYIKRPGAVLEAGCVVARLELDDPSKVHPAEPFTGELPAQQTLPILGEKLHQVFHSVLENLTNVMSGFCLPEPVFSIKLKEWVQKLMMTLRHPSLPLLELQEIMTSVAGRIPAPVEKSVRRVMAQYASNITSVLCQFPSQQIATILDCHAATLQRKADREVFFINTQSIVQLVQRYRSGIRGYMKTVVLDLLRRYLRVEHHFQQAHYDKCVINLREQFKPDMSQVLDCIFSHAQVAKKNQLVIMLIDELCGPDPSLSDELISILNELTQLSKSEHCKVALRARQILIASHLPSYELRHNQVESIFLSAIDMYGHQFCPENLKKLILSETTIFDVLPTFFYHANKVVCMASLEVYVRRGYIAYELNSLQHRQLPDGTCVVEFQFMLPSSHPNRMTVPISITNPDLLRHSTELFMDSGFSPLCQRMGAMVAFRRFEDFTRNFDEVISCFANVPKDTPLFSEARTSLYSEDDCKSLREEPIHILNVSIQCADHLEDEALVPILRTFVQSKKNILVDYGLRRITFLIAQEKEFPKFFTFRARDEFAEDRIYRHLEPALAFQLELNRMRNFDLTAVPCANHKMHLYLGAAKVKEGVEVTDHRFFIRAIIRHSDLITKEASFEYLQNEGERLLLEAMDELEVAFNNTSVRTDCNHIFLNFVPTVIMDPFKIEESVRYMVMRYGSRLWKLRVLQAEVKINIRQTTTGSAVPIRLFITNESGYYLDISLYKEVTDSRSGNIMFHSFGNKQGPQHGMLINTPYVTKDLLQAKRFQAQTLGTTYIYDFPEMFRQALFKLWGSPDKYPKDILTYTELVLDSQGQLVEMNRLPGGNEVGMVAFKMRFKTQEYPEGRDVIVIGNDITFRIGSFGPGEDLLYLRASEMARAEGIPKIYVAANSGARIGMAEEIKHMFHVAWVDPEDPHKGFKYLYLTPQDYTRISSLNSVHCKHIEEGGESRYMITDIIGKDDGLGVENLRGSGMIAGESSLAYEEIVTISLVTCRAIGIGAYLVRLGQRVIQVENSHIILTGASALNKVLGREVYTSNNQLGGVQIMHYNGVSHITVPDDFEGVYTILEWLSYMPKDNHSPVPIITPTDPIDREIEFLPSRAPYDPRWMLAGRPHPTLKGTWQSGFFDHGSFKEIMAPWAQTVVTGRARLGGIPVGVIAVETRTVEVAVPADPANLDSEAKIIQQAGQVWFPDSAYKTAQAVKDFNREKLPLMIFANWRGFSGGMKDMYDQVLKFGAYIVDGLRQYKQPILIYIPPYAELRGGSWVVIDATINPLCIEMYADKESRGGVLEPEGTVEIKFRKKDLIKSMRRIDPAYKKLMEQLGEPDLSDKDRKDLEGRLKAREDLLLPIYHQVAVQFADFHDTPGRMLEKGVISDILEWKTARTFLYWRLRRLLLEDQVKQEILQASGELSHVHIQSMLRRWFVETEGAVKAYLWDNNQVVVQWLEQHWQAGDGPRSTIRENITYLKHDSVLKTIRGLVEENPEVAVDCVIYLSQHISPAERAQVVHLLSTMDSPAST

[3] = molecular target: T3, Peroxisome proliferator-activated receptor alpha (Homo sapiens, UniProt Q07869); test: Agonist activity at GAL4-tagged human PPARalpha ligand binding domain chimeric receptor expressed in HEK293 cells after 24 hrs by luciferase reporter gene assay; type: cell-based
T3 sequence (Q07869 whole entry): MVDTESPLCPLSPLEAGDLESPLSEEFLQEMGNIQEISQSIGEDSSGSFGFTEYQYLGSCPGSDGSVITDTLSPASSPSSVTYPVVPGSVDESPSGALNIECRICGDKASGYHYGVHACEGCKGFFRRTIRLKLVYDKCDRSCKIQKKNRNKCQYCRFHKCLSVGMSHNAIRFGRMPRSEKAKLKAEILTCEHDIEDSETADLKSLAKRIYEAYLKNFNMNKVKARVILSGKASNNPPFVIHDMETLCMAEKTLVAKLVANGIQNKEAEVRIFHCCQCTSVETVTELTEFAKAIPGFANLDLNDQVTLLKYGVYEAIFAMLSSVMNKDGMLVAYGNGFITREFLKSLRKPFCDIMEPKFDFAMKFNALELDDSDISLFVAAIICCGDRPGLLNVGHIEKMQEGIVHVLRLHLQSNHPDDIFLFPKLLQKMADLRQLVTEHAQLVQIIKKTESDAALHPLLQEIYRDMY
How it was run: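 HEK293 cells seeded at 20% confluence the day before. They were co-transfected by calcium phosphate with a CMX-GAL4N-hPPARα, γ or δ LBD plasmid (30 ng), TK-MH100x4-Luc reporter (100 ng) and CMX-β-galactosidase (10 ng). After 24 h, compound was added for 24 h (final 0.5% DMSO). Luciferase was read and normalized to β-galactosidase (2-nitrophenyl-β-D-galactopyranoside, A405). Triplicates; EC50 taken from dose–response curves.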

Acetyl-CoA carboxylase 2 [4] = molecular target: T2, Acetyl-CoA carboxylase 2; test: Inhibition of full length recombinant C-terminal His-tagged human ACC2 expressed in baculovirus infected sf9 cells using acetyl-CoA as substrate after 90 mins by ATP consumption assay
How it was run: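 Recombinant C-terminal His-tagged human ACC2 (50 ng/well) was run in 30 mM HEPES pH 7.5 with 18 mM NaHCO3, 1.0 mg/mL BSA, 0.5 μM ATP, 1 mM DTT, 4 mM MgCl2, 2 mM sodium citrate, 0.5 mM acetyl-CoA and 1% DMSO. Inhibitor ranged 0–100 μM. Enzyme addition started the reaction, then 90 min at 37 °C. Residual ATP was read by luminescence. Triplicates; IC50 from dose–response curves.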
Target sequence in this assay (O00763 whole entry): as the sequence (O00763 whole entry, looked up) above

[5] = molecular target: T4, Peroxisome proliferator-activated receptor alpha (Homo sapiens) (UniProt Q07869); test: Agonist activity at GAL4-tagged human PPARalpha ligand binding domain chimeric receptor expressed in HEK293 cells after 24 hrs by luciferase reporter gene assay relative to GW7647; type: cell-based
T4 sequence (whole entry): T3 sequence (Q07869 whole entry)

[6] = molecular target: T5, Peroxisome proliferator-activated receptor delta (Homo sapiens) (UniProt Q03181); test: Agonist activity at GAL4-tagged human PPARdelta ligand binding domain chimeric receptor expressed in HEK293 cells after 24 hrs by luciferase reporter gene assay relative to GW501516; type: cell-based
T5 sequence (whole entry): T1 sequence (Q03181 whole entry)

SMILES	EC50 [1] [nM]	Imax (Acetyl-CoA carboxylase 2 [2]) [%]	EC50 [3] [nM]	IC50 (Acetyl-CoA carboxylase 2 [4]) [nM]	Emax [5] [%]	Emax [6] [%]
CCOc1ccc(Oc2ccc(-c3noc(C(C)NC(C)=O)n3)cc2)cc1 (configuration not stated)	370	35	330	420		
CCCCCCOc1ccc(Oc2ccc(-c3noc(C(C)NC(C)=O)n3)cc2)cc1 (configuration not stated)		93		260		
CC(=O)N[C@H](C)c1nc(-c2ccc(Oc3ccccc3)cc2)no1		37				
CC(=O)NCc1nc(-c2ccc(Oc3ccc(OC(C)C)cc3)cc2)no1		83		1100		
CC(=O)NC(C)c1nc(-c2ccc(Oc3ccc(O)cc3)cc2)no1 (configuration not stated)	1000	24	1000		13 to 33	2 to 9
CC(=O)NC(C)c1nc(-c2ccc(Oc3ccc(OC(C)C)cc3)cc2)no1 (configuration not stated)		74		100		
CC(=O)NCc1nc(-c2ccc(Oc3ccc(O)cc3)cc2)no1		3				
COc1ccc(Oc2ccc(-c3noc(C(C)NC(C)=O)n3)cc2)cc1 (configuration not stated)	390	17	210			
CC(=O)NC(C)c1nc(-c2ccc(Oc3ccc(Oc4ccccc4)cc3)cc2)no1 (racemic)		76		48		
CCCOc1ccc(Oc2ccc(-c3noc(C(C)NC(C)=O)n3)cc2)cc1 (configuration not stated)		88		610		
CC(=O)NC(C)c1nc(-c2ccc(Oc3ccccc3)cc2)no1 (racemic)	320	45	320	290		
CC(=O)NC(C)C#Cc1ccc(Oc2ccc(OC(C)C)cc2)cc1 (configuration not stated)				11		
CC(=O)N[C@@H](C)c1nc(-c2ccc(Oc3ccccc3)cc2)no1	290	65	150	220		
CC(=O)N[C@@H](C)c1nc(-c2ccc(Oc3ccc(Oc4ccccc4)cc3)cc2)no1		86		16		
CC(=O)N[C@H](C)c1nc(-c2ccc(Oc3ccc(Oc4ccccc4)cc3)cc2)no1		67		7500		

From ChEMBL document CHEMBL3861985, “Discovery of N-(1-(3-(4-phenoxyphenyl)-1,2,4-oxadiazol-5-yl)ethyl)acetamides as novel acetyl-CoA carboxylase 2 (ACC2) inhibitors with peroxisome proliferator-activated receptor α/δ (PPARα/δ) dual agonistic activity” (Bioorg Med Chem, 2016)
